TLR4 MyD88 comp – TLR4-MyD88 interaction inhibition in cells; HeLa CL3-4 TLR4/MyD88 BLA complementation, FRET ratio; O00206+Q99836; 200,000 compounds, 0.18% hits; AID 861; inhibition, % at 8.4 µM; in the data active = inhibition above about 25%
MC4R antagonist – blocks human MC4R cAMP signaling; P32245; MC4R-expressing cells, MTII-stimulated cAMP, LANCE TR-FRET; inhibition, % at 6.5 µM; 360,000 compounds, 0.48% hits; AID 540295;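 active = inhibition above its plate's cutoff, the mean of tested wells on that plate plus 3 SD, cut at about 29% in these data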
Target sequence (P32245 whole entry, looked up): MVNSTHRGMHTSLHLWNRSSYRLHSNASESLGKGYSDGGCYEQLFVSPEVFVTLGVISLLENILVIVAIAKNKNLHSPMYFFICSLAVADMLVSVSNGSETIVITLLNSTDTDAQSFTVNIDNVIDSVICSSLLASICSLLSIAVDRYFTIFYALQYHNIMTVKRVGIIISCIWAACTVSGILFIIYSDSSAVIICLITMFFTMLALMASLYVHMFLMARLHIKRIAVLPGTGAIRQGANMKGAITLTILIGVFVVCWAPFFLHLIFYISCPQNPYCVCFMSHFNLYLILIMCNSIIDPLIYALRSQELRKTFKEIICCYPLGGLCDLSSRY
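Material – human MC4R-expressing U2OS cells · Repeats – no replicates · Detection – TR-FRET with Eu-cAMP and labeled anti-cAMP, 671 nm · Times – compound 30 min, challenge 1 h, detection 1 h · Compound – single nominal compound dose of 6.5 µM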
MC4R barr agon – agonists of human melanocortin 4 receptor (MC4R) beta-arrestin | activation, % at 8.9 µM | P32245 | 360,000 compounds, 0.98% hits | U2OS MC4R beta-arrestin complementation, luminescence; percent of melanotan II response, DMSO zero;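 active = activation above a per-plate cutoff, the mean activation of sample wells on that plate plus 3 SD, cut at about 8% in these data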
NOD2 RIPK2 PPI – NOD2-RIPK2 protein interaction inhibition. O43353. CHO BLA complementation NOD2-RIPK2, CCF4 ratio. inhibition, % at 4.98 µM. 360,000 compounds, 0.38% hits; in the data active = inhibition above about 21%
TLR9-MyD88 block – inhibitors of human TLR9-MyD88 binding | Q9NR96+Q99836 | CHO BLA complementation TLR9-MyD88, CCF4 FRET ratio | inhibition, % at 4.98 µM | 340,000 compounds, 0.21% hits | AID 504734;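 active = inhibition above the mean over all tested compounds plus 3 SD, cut at about 21% in these data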
MIN6 prolif – MIN6 beta-cell proliferation induction; MIN6 cells proliferation, ATPlite luminescence, 48 h; cells starved in 0.2% serum; 100% = growth in 10% serum; proliferation, % at 10 µM; 330,000 compounds, 0.29% hits;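 active = compounds whose signal lies at least 3.5 SD above the mean of all wells on their plate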
cAMP nonselect – counter-screen for MC4R antagonists: nonselective cAMP signaling inhibitors; shares compounds with MC4R antagonist; parental U2OS, forskolin cAMP, LANCE TR-FRET; inhibition, % at 6.5 µM; 1,600 compounds, 26% hits; AID 602193;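 active = mean inhibition over triplicates above the low-control well mean plus 3 SD, set per campaign, cut at about 13% in these data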;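 note: signal is single emission at 671 nm which falls as cellular cAMP rises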
MC4R antag conf – human MC4R cAMP antagonism confirmation. AID 602195. inhibition, % at 6.5 µM. shares compounds with MC4R antagonist. 1,600 compounds, 27% hits. MC4R-expressing cells, MTII-stimulated cAMP, TR-FRET; in the data active = inhibition above about 29%
MC4R barr ag – human MC4R beta-arrestin agonism confirmation; shares compounds with MC4R barr agon; U2OS MC4R beta-arrestin recruitment, luminescence; scaled DMSO 0%, Melanotan II 100%; 2,400 compounds, 31% hits; activation, % at 8.9 µM;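 active = mean activation across replicates above the hit cutoff set in the earlier primary screen, cut at about 8% in these data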
MOR-DOR barr ag – activates mu-delta opioid heterodimer, MC4R agonist counter-screen | activation, % at 9.2 µM | U2OS PathHunter beta-arrestin, beta-gal luminescence; percent of deltorphin B response, DMSO zero | 2,400 compounds, 5.8% hits | shares compounds with MC4R barr agon;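 active = mean activation across replicates exceeds the hit threshold derived in the earlier primary screen, cut at about 18% in these data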
NOD2 RIPK2 conf – confirmation of human NOD2-RIPK2 interaction inhibitors; shares compounds with NOD2 RIPK2 PPI; CHO cells, NOD2-RIPK2 BLA complementation, CCF4 FRET; inhibition, % at 4.98 µM; 1,200 compounds, 70% hits; AID 624370;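 active = mean inhibition across replicates above a set limit taken from the earlier primary screen, cut at about 21% in these data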
BLA counter – NOD2-RIPK2 counterscreen BLA reporter activity; shares compounds with NOD2 RIPK2 PPI; 1,200 compounds, 57% hits; CHO BLA reporter, CCF4 FRET ratio; inhibition, % at 4.98 µM;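 active = mean inhibition above the low-control mean inhibition plus three low-control SD, cut at about 11% in these data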
Numbers stand for hits; - = inactive; . = not tested or not shown. Rows were chosen to be rich in hits. Some 2.1% of all compounds tested hit in one or more screens of this group.

SMILES | TLR4 MyD88 comp | MC4R antagonist | MC4R barr agon | NOD2 RIPK2 PPI | TLR9-MyD88 block | MIN6 prolif | cAMP nonselect | MC4R antag conf | NOD2 RIPK2 conf | BLA counter | others
CCc1nnc(NC(=O)c2nc(S(=O)(=O)Cc3cccc(C)c3)ncc2Cl)s1 | . | 38.7 | - | 34.2 | - | - | 19.8 | 32.4 | 28.1 | 19.4
C#CCOC(=O)c1cc(Cl)c(=O)n(Cc2ccc(Cl)cc2Cl)c1 | . | - | - | - | - | - | . | . | . | .
COc1ccccc1-c1cn[nH]c1-c1ccc(OCc2ccccc2)cc1O | . | - | - | - | - | - | . | . | . | .
CCOc1ccc(N2C(=O)C3C4C=CC([C@H]5CC45)[C@@H]3C2=O)cc1 (some centres not stated) | . | - | - | - | - | - | . | . | . | .
Cc1ccc(CS(=O)(=O)c2ncc(Cl)c(C(=O)Nc3nnc(C(C)C)s3)n2)cc1 | . | 51.2 | - | 48.0 | - | - | 24.0 | 40.9 | 44.8 | 30.8
Cc1ccc2nc(-c3ccc(NC(=S)NCCC(C)C)cc3)sc2c1 | - | - | - | - | - | - | . | . | . | .
CC(C)c1nnc(NC(=O)c2nc(S(=O)(=O)Cc3ccc(F)cc3)ncc2Cl)s1 | . | 56.0 | - | 25.4 | - | - | 15.6 | 39.2 | 25.0 | 18.3
N#CC(C#N)=C1C=CC=CN1/C(=C\c1ccco1)C(=O)c1ccc(Cl)cc1 | - | 33.7 | - | 93.6 | - | . | 28.8 | 43.2 | 91.1 | 17.2
O=[N+]([O-])c1cc(S(=O)(=O)Oc2ccccc2)ccc1Cl | . | 30.1 | - | 57.8 | - | . | 34.6 | - | - | -
CC(C(=O)Nc1ccc(Cl)cc1)c1ncc(C(F)(F)F)cc1Cl (configuration not stated) | - | - | - | - | - | - | . | . | . | .
COc1ccc(N2CCN(C(=O)c3ccc(Br)o3)CC2)cc1 | . | - | - | - | - | - | . | . | . | .
O=C1/C(=C\c2c(NCCOCCO)nc3ccccn3c2=O)SC(=S)N1Cc1ccco1 | . | - | 10 | - | - | - | . | . | . | . | MC4R barr ag=-;MOR-DOR barr ag=-
C=CC(=O)N1C/C(=C/c2ccc(Cl)cc2)C(=O)/C(=C\c2ccc(Cl)cc2)C1 | . | 44.9 | - | 45.1 | - | . | 22.4 | - | 54.4 | -
Cc1cccc(CS(=O)(=O)c2ncc(Cl)c(C(=O)Nc3nnc(C(C)C)s3)n2)c1 | . | 57.9 | - | 41.1 | - | - | 27.1 | 53.8 | 35.3 | 27.7
CCOc1ccccc1C(=O)OCC(=O)Nc1ncc(C(F)(F)F)cc1Cl | - | - | - | - | - | - | . | . | . | .
O=c1c2cccc(Cl)c2nc2n1Cc1ccccc1-2 | . | - | - | - | - | - | . | . | . | .
CCc1nnc(NC(=O)c2nc(S(=O)(=O)Cc3ccc(C)cc3)ncc2Cl)s1 | . | 30.9 | - | 26.4 | - | - | 22.9 | 38.9 | 34.5 | 22.5
Cc1nnc2sc(-c3cccc(NC(=O)c4ccc(-c5cccc(Cl)c5)o4)c3)nn12 | - | . | . | . | . | . | . | . | . | .
COc1ccc(/C=C/C(=O)c2cc(F)ccc2OC(=O)c2ccc(OC)c(OC)c2)cc1OC | - | - | - | - | - | - | . | . | . | .
O=C1CCC(=O)c2ccc3c4c(ccc1c24)CC3 | . | - | - | - | - | . | . | . | . | .
CC1=NNC(=O)/C1=C\c1cn(-c2ccccc2)nc1-c1cccs1 | - | 46.5 | - | 59.9 | - | - | 21.6 | 43.8 | 66.3 | -
O=C(Cn1cc(C(F)(F)F)cc(Cl)c1=O)NCc1ccc(Cl)cc1Cl | . | - | - | - | - | - | . | . | . | .
O=C(Nc1ccc(-c2nc3ccccc3o2)cc1)c1ccc2c(c1)OCO2 | - | 29.6 | 20.0 | - | - | - | - | - | . | . | MC4R barr ag=11.9;MOR-DOR barr ag=-
CCCNc1c(NS(=O)(=O)c2ccc3c(c2)CCCC3)c(=O)oc2ccccc12 | . | - | 14 | - | - | - | . | . | . | . | MC4R barr ag=-;MOR-DOR barr ag=-
O=C(Nc1ccc(S(=O)(=O)N2CCOCC2)cc1)c1ccc(Cl)cc1Cl | . | - | - | - | - | - | . | . | . | .
SMILES | TLR4 MyD88 comp | MC4R antagonist | MC4R barr agon | NOD2 RIPK2 PPI | TLR9-MyD88 block | MIN6 prolif | cAMP nonselect | MC4R antag conf | NOD2 RIPK2 conf | BLA counter | others
O=S(=O)(c1ccccc1)N1CCC2(CC1)OCCO2 | - | - | - | - | - | - | . | . | . | .
COc1ccc(CNC(=O)c2ccc(Cn3cc(Br)cn3)o2)cc1 | . | - | - | - | - | - | . | . | . | .
c1ccc2c(c1)c1c(c3ccccc32)CN2CCCC2C1 (configuration not stated) | . | - | - | - | - | . | . | . | . | .
CN(Cc1ccccc1)C(=O)c1ccc(NC(=O)Cc2cccc(NC(=O)C3CCCN(C(=O)C4CCC4)C3)c2)cc1 (configuration not stated) | . | - | - | - | - | - | . | . | . | .
O=Nc1c(-c2c(O)[nH]c3cc(Br)ccc23)[nH]c2ccccc12 | . | 61.9 | 14.1 | - | - | - | - | 55.9 | . | . | MC4R barr ag=-;MOR-DOR barr ag=-
Cc1nc2ccccc2c(=O)n1Cc1ccco1 | . | - | - | - | . | - | . | . | . | .
O=C(NCc1ccccc1)c1nc(S(=O)(=O)Cc2ccccc2)ncc1Cl | . | 47.9 | - | 52.6 | - | - | 33.8 | 59.9 | 53.8 | 13.9
CC1=C/C(=N\OS(=O)(=O)c2ccccc2)C(C)=CC1=O | - | 67.5 | - | 53.6 | - | - | 39.3 | 76.3 | 51.1 | 13.5
CCOC(=O)/C(=C/C1=CC(=C/N(C)C)/C(=O)O1)C(C)=O | . | - | - | - | - | - | . | . | . | .
N#CC(C#N)=C1C=CC=CN1/C(=C\c1ccco1)C(=O)c1ccc(-c2ccccc2)cc1 | - | 31.2 | - | 21.7 | - | . | - | - | 78.3 | 15.8
CCOC(=O)c1cc([N+](=O)[O-])cc([N+](=O)[O-])c1Sc1ncnc2nc[nH]c12 | . | 58.1 | - | 39.3 | - | . | 46.6 | 46.6 | 67.4 | -
COc1ccc([N+](=O)[O-])c(S(=O)(=O)c2ccccc2)n1 | . | 28.8 | - | 33.0 | . | - | 28.6 | - | 59.0 | -
Cc1c(Cl)sn(-c2ccc(Cl)cc2)c1=O | - | 72.8 | - | 29.0 | - | - | - | 69.9 | 89.1 | 28.3
COc1cc(CC(=O)OCC(=O)Nc2cccc([N+](=O)[O-])c2)cc(OC)c1OC | - | - | - | - | - | - | . | . | . | .

Source: PubChem BioAssay (several laboratories)
